TAAR1 ag: human TAAR1 agonism | Q96RJ0 | CHO RD-HGA16 TAAR1, Fluo-8 calcium fluorescence; vehicle wells 0%, saturating PEA agonist 100% | 360,000 compounds, 0.99% hits | activation, % at 3 µM;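 active = activation above the mean activation of all test compounds in the run plus 3 SD, cut at about 38% in these data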
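System: CHO RD-HGA16 cells carrying human TAAR1 plus Gα16; Incubation: 17-24 h seeding, 75 min 37 °C dye, 30 min RT; Measured by: Fluo-8 fluorescence, 5 s baseline then 140 s kinetic read; Control set: DMSO and PEA EC100; Replication: single well for each compound.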
TAAR1 antag: antagonists of human TAAR1; 360,000 compounds, 1.5% hits; AID 624466; CHO RD-HGA16 TAAR1, Fluo-8 calcium fluorescence, antagonist; inhibition, % at 3 µM; Q96RJ0;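 active = inhibition above a per-plate cutoff, the mean inhibition of test compounds on that plate plus 3 SD, cut at about 49% in these data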
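System: CHO RD-HGA16 cells bearing hTAAR1. Reagent: EC80 β-phenethylamine stimulus. Schedule: seeding 17-24 h prior, 75-min 37 °C, 30-min RT dye loading. Signal: Fluo-8 intracellular calcium dye fluorescence, real-time kinetic reads. Read-out: % inhibition from peak post-agonist over basal fluorescence ratio. Benchmarks: vehicle wells and EC80 agonist wells. Replicates: n of 1.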
LANA-H2A inh: blocks KSHV LANA binding to histone H2A/H2B. Q9QR71. cell-free LANA-H2A/H2B peptide, fluorescence polarization. 320,000 compounds, 0.6% hits. inhibition, % (concentration not given with the values). AID 2629; in the data active = inhibition mostly above about 10%, no sharp cut-off; inactive = mostly below about 6.7%
TRPN1 ag: activates the zebrafish TRPN1 channel; HEK293 zebrafish TRPN1-YFP, Fluo-8 calcium fluorescence; 100% = response to 87 µM carbachol; activation, % at 3 µM; 220,000 compounds, 0.18% hits; AID 1424;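 active = activation above its plate's cutoff, the mean activation of test wells on that plate plus 3 SD, cut at about 19% in these data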
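System: zebrafish TRPN1-YFP in HEK293 cells / Dosing: 3 µM single point / Timing: dye loading 1 h at 37 °C, then 30 min room temperature / Signal: Fluo-8 calcium fluorescence, excitation 470-495 nm, emission 515-575 nm / Read-out basis: percent activation from peak over basal fluorescence ratio, control-normalized / Control set: high carbachol 87 µM, low DMSO alone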
TRPML3 ag: activates the human TRPML3 channel; Q8TDD5; HEK293 TRPML3-YFP, Fluo-8 calcium fluorescence; 100% = the carbachol control signal; activation, % at 3 µM; 220,000 compounds, 0.29% hits; AID 1448;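 active = activation above its plate's cutoff, the mean activation of the plate's test wells plus 3 SD, cut at about 12% in these data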
Target sequence (Q8TDD5 whole entry, looked up): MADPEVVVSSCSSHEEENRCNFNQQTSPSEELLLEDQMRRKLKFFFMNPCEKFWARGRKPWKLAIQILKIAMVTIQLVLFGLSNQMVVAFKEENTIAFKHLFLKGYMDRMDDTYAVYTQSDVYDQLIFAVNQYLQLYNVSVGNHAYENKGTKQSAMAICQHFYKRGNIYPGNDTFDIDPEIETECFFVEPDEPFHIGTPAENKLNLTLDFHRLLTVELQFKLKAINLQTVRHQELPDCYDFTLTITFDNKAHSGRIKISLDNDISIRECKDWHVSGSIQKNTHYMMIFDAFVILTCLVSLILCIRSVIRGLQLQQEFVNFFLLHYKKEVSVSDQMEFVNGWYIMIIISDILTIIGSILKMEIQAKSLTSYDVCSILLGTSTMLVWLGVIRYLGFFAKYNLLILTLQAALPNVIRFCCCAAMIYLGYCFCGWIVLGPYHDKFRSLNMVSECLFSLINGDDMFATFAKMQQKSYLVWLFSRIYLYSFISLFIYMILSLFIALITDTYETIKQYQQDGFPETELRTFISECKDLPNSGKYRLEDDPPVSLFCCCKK
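Material: TRPML3-YFP stable HEK293 cells | Dosing: One concentration, 3 µM nominal, 0.3% DMSO | Timing: 125 s total fluorescence read per well | Technique: Fluo-8 calcium dye fluorescence, ex 470-495, em 515-575 nm | Measure: Percent activation from peak-to-basal fluorescence ratio, scaled between DMSO and carbachol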
GPR7 antag: human neuropeptides B/W receptor 1 antagonism | GPR7-expressing cells, fluorescence antagonist assay | inhibition, % at 4.4 µM | 290,000 compounds, 1.1% hits; in the data active = inhibition above about 16%, passing the limit was not always enough;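 also: cells stimulated with the agonist NPW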
TAAR1 ag conf: human TAAR1 agonism, confirmed. shares compounds with TAAR1 ag. CHO RD-HGA16 TAAR1, Fluo-8 calcium fluorescence; scaled: DMSO 0%, maximal phenethylamine 100%. activation, % at 3 µM. 2,400 compounds, 82% hits. AID 651783;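 active = activation above a cutoff set at the run's mean compound activation plus 3 SD, cut at about 39% in these data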
Ga16 nonsel ag: nonselective agonism, TAAR1 counter-screen | shares compounds with TAAR1 ag | CHO-Ga16 parental, Fluo-8 calcium fluorescence; normalized to maximal ATP response, DMSO zero | activation, % at 3 µM | 2,400 compounds, 50% hits | AID 651787;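 active = activation above the run cutoff, the mean activation over all tested wells plus 3 SD, cut at about 12% in these data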
TAAR1 desens: counter-screen for human TAAR1 agonists: agonists that desensitize TAAR1; shares compounds with TAAR1 ag; CHO RD-HGA16 hTAAR1, Fluo-8 calcium, beta-PEA response inhibition; inhibition, % at 3 µM; 2,400 compounds, 46% hits; AID 651951;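 active = inhibition above the run cutoff, the mean inhibition of all test compounds plus 3 SD, cut at about 49% in these data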;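 also: beta-PEA stimulus applied at its EC80; loss of beta-PEA calcium signal after compound pretreatment read as receptor desensitization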
Ga16 nonsel ant: nonselective Ga16 antagonist in TAAR1 agonist counter-screen; shares compounds with TAAR1 ag; CHO-Ga16 ATP-induced calcium, Fluo-8 fluorescence; inhibition, % at 3 µM; 2,400 compounds, 39% hits; AID 651952;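 active = inhibition above the plate's mean compound inhibition plus 3 SD, computed per plate, cut at about 22% in these data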
Hits are given with their value; n = inactive; x = not tested or not shown. Compounds with a hit are over-represented: about 3.4% of the library has one in this group of screens.

SMILES	TAAR1 ag	TAAR1 antag	LANA-H2A inh	TRPN1 ag	TRPML3 ag	GPR7 antag	TAAR1 ag conf	Ga16 nonsel ag	TAAR1 desens	Ga16 nonsel ant
COc1cccc(OCc2cc(C(=O)N(C)Cc3nc4ccccc4[nH]3)no2)c1	n	n	n	x	x	n	x	x	x	x
COc1ccc(N2C[C@@]3(O)CC[C@@H](O)[C@@H](OC)[C@@H]3[C@@]2(C)[C@H](O)CC=C(C)C)cc1	n	n	x	x	x	x	x	x	x	x
CCCCOc1ccc(C(=O)N(C)CC(=O)Nc2ccc(C)cc2)cc1	n	n	n	x	x	n	x	x	x	x
O=C1c2cccc3c(N4CCCCC4)ccc(c23)C(=O)N1c1cccc(O)c1	120.6	79.1	n	70.5	32.8	n	n	31.7	n	48.1
CC(=O)Nc1ccc(NC(=O)Nc2ccccc2)cc1	x	x	n	x	x	n	x	n	x	n
N#Cc1c(NCCN)nc(-c2ccccc2)c2c1CCCC2	54	n	n	n	n	n	38	n	n	n
COc1cccc(N2CCN(C(=O)c3ccc(OC)c(S(=O)(=O)NC4CC4)c3)CC2)c1	n	n	x	x	x	x	x	x	x	x
COc1ccc2c(c1)C1(C)CC(C)(C)N2C(=O)N1c1ccccc1 (centres undefined)	44.1	n	n	n	n	n	n	n	n	n
CCCCS(=O)(=O)NCC1CCN(C(=O)C(=O)c2cc3ccccc3o2)CC1	n	n	x	x	x	x	x	x	x	x
O=C(O)c1ccc(N/N=C/c2ccc(-c3ccccc3Cl)o2)cc1	97.1	n	n	n	n	n	56.4	39.1	n	n
OCC1(Cc2ccc(Cl)cc2)CCN(Cc2ccccc2F)CC1	n	n	n	n	n	n	x	x	x	x
O=C(N/N=C/c1ccncc1)c1nc2ccccc2c(=O)[nH]1	62	n	n	n	n	n	n	n	n	n
COCCCNCCCCOc1c(Cl)cc(C)cc1Br	58.8	n	n	n	n	n	91.5	22.4	76.8	n
CC(C)C(=O)N1CCN(c2ccc(NC(=O)c3cccs3)cc2Cl)CC1	n	n	n	n	n	n	x	x	x	x
Cc1c(Cl)cccc1NC(=O)Nc1ccc(C(N)=O)cc1	51.8	n	n	n	n	n	59.7	n	n	n
CN(c1ccccc1)S(=O)(=O)c1cccc(C(=O)NCc2ccccc2)c1	n	n	n	x	x	x	x	x	x	x
Cc1ccc(NC(=O)CSCC(=O)NCCc2ccccc2)c(C)c1	n	n	n	x	x	x	x	x	x	x
CC1Nc2ncnc(N3CCc4ccccc4C3)c2N(Cc2ccc(Br)cc2)C1=O (centres undefined)	83.0	n	n	x	x	x	n	n	n	n
CCOC(=O)c1c(CSC(=N)N)n(-c2ccc(C)cc2)c2cc(Br)c(OC(C)=O)cc12	62.6	n	n	n	n	n	92.4	58.8	66.0	51.9
COc1ccc(C(=O)CSc2nnc(-c3cccs3)n2-c2ccccc2)cc1	n	n	n	n	n	n	x	x	x	x
CC(C)N1CCC(C)(C(=O)Nc2ccc(Cl)c(Cl)c2)C1 (centres undefined)	n	n	x	x	x	x	x	x	x	x
COCC(C)N1C(=O)Cc2c1nc(N)c1c(N)nc(N3CCN(c4ccccc4F)CC3)c(C#N)c21 (centres undefined)	52.5	48.7	n	n	n	n	49.0	24.6	62.6	44.6
